Experimental data taken from PMC9041111 (RSC Advances, 2021).

Key:
KCa3.1 channel = KCa3.1 channel (Homo sapiens, UniProt O15554); assay: whole-cell patch clamp on A549-3R cells, 1-EBIO activated KCa3.1 current; assay type: cell-based
[1] = in vitro metabolism with mouse liver microsomes and NADPH, LC-MS/MS; assay type: in vitro ADME; conditions: mouse liver microsomes, NADPH, 37 °C, 90 min
In short: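 The non-radioactive fluorinated reference compound was incubated with mouse liver microsomes and NADPH at 37 °C for 90 min. The reaction was stopped with CH3CN/CH3OH (1:1), cooled and centrifuged to remove protein. The supernatant was analysed by ESI LC-MS/MS (qToF). The metabolite was assigned from the accurate m/z of the [M + H]+ ion against the calculated exact mass.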

[2] = chemical stability under 18F-labelling conditions; assay type: physicochemical; conditions: 10 min, DMF

Chain of KCa3.1 channel (O15554 whole entry): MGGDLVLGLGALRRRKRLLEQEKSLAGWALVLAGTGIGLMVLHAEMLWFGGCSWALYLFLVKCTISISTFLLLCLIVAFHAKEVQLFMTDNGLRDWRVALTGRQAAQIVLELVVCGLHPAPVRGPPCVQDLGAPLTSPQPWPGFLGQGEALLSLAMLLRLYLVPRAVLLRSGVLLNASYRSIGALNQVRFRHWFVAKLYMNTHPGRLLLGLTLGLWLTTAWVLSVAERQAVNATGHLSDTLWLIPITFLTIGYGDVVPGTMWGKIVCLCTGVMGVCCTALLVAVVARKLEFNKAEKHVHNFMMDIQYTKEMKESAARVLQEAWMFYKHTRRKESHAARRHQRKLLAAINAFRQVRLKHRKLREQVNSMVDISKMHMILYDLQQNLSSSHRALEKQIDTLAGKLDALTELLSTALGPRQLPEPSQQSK

With CCn1c(=O)[nH]c2ccccc21 [1-EBIO, 1-ethyl-2-benzimidazolone] the “effect on current (current density) in patch clamp” value (KCa3.1 channel; 1-EBIO 50 μM, applied 2-5 min, n = 5) was “increased outward current”.
For NC(=O)C(c1ccccc1)(c1ccc(F)cc1)c1ccc(OCCF)cc1 (centres unmarked) [compound 28], the “effect on 1-EBIO activated KCa3.1 mediated current” value (KCa3.1 channel; 28 at 10 μM after 1-EBIO 50 μM, n = 5) was “reduced ionic current” and the main metabolite [1] was “phenol 9”.
For NC(=O)C(c1ccccc1)(c1ccc(F)cc1)c1ccc(F)cc1 [senicapoc], the “effect on 1-EBIO activated KCa3.1 mediated current” value (KCa3.1 channel; senicapoc 1 μM, applied consecutively after 28, n = 5) was “complete inhibition”, the “Stability (TLC)” value ([2]; (NH4)2C2O4 (5 eq.), 90 °C) was “Stable” and the “Stability (TLC)” value ([2]; (NH4)2C2O4 (5 eq.), 110 °C) was “Stable”. For the same molecule, the “Stability (TLC)” value ([2]; (NH4)2C2O4 (5 eq.), 130 °C) was “Stable”, the “Stability (TLC)” value ([2]; K2CO3 (5 eq.), 90 °C) was “Partial decomposition” and the “Stability (TLC)” value ([2]; K2CO3 (5 eq.), 110 °C) was “Partial decomposition”. For the same molecule, the “Stability (TLC)” value ([2]; K2CO3 (5 eq.), 130 °C) was “Complete decomposition”, the “Stability (TLC)” value ([2]; TBAF (5 eq.), 90 °C) was “Complete decomposition” and the “Stability (TLC)” value ([2]; TBAF (5 eq.), 110 °C) was “Complete decomposition”. The “Stability (TLC)” value ([2]; TBAF (5 eq.), 130 °C) was “Complete decomposition” and the “Stability (TLC)” value ([2]; no base, 130 °C) was “Stable”.
